Laboratory results reported in ChEMBL document CHEMBL4382192, “Discovery of a potent dual ALK and EGFR T790M inhibitor” (Eur J Med Chem, 2017).

Columns and labels:
[1] = Cmax in mouse at 10 mg/kg, po; type: ADME, organism-based; set-up: dose 10 mg/kg, route oral; conditions: in vivo
[2] = test system: Epidermal growth factor receptor (Homo sapiens), P00533 [G719C]; assay: Binding affinity to human partial length EGFR G719C mutant (R669 to V1011 residues) expressed in bacterial expression system assessed as residual binding level at 1 uM by Kinomescan method relative to control
Outline: (§1)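 Kinome-wide selectivity panel run by the KINOMEscan method, with the test compound at a single concentration of 1 μM. Wild-type and mutant kinases were profiled in the same screen.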

[3] = target: Receptor-interacting serine/threonine-protein kinase 1 (Homo sapiens) (UniProt Q13546); assay: Binding affinity to wild-type human partial length RIPK1 (M1 to K305 residues) expressed in bacterial expression system assessed as residual binding level at 1 uM by Kinomescan method relative to control
[4] = target: SRSF protein kinase 1 (Homo sapiens) (UniProt Q96SB4); assay: Binding affinity to wild-type human full length SRPK1 (M1 to S655 residues) expressed in bacterial expression system assessed as residual binding level at 1 uM by Kinomescan method relative to control
Outline: (§2)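 Single-point kinome-wide KINOMEscan binding panel, test compound at 1 μM, run by the provider's standard protocol.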

[5] = target: Serine/threonine-protein kinase 26 (Homo sapiens) (UniProt Q9P289); assay: Binding affinity to wild-type human full length MST4 (M1 to P416 residues) expressed in mammalian expression system assessed as residual binding level at 1 uM by Kinomescan method relative to control; outline: as §2
[6] = target: Protein kinase C theta type (Homo sapiens) (UniProt Q04759); assay: Binding affinity to wild-type human partial length PRKCQ (L350 to S706 residues) expressed in bacterial expression system assessed as residual binding level at 1 uM by Kinomescan method relative to control
[7] = target: Casein kinase I isoform alpha (Homo sapiens) (UniProt P48729); assay: Binding affinity to wild-type human partial length CSNK1A1 (M1 to L450 residues) expressed in mammalian expression system assessed as residual binding level at 1 uM by Kinomescan method relative to control
[8] = target: Mitogen-activated protein kinase kinase kinase 4 (Homo sapiens) (UniProt Q9Y6R4); assay: Binding affinity to wild-type human partial length MAP3K4 (G1319 to E1608 residues) expressed in bacterial expression system assessed as residual binding level at 1 uM by Kinomescan method relative to control
Sequence of Mitogen-activated protein kinase kinase kinase 4 (Homo sapiens) (Q9Y6R4 whole entry, the tested form may be a part): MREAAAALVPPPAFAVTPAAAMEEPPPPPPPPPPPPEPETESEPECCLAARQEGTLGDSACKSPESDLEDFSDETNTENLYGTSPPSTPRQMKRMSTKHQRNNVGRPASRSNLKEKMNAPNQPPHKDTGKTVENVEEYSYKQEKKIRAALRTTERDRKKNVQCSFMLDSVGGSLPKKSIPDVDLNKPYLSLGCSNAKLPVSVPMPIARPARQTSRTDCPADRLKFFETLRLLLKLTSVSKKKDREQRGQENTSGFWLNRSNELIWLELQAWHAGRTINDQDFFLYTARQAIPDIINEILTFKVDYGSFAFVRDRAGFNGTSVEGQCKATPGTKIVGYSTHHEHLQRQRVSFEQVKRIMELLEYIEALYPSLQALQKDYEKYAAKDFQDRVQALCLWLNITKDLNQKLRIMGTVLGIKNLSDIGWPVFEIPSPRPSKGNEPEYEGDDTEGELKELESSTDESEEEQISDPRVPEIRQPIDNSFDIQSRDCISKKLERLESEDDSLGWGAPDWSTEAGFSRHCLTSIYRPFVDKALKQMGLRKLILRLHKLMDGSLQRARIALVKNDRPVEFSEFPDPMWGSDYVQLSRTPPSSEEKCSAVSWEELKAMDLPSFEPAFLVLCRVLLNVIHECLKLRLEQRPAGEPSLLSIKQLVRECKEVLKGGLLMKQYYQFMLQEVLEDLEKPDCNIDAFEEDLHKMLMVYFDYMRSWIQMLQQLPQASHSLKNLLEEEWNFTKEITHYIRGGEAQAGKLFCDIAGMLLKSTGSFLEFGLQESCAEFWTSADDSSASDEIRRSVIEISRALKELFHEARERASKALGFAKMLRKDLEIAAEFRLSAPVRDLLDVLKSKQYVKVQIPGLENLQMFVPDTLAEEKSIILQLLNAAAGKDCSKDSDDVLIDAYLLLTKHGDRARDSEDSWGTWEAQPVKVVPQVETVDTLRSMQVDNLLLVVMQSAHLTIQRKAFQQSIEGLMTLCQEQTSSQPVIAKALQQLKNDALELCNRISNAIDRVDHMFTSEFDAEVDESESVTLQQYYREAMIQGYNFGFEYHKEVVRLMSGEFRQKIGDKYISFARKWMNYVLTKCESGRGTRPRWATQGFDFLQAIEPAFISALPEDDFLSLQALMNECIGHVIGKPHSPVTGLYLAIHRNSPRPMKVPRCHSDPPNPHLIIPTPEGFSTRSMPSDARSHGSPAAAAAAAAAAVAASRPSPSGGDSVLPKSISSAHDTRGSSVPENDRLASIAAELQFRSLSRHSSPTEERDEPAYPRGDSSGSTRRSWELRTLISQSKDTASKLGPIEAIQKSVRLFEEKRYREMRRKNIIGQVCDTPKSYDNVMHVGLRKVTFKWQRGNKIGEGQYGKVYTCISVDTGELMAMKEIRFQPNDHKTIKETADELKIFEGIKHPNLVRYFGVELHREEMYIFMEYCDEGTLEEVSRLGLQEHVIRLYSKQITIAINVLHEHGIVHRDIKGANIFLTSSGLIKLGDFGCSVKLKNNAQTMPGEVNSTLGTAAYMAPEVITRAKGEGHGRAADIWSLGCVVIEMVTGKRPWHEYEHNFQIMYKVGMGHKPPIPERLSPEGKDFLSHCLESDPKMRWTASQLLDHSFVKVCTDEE

[9] = test system: Epidermal growth factor receptor (Homo sapiens), P00533 [L858R,T790M]; assay: Binding affinity to human partial length EGFR L858R/T790M double mutant (R669 to V1011 residues) expressed in mammalian expression system assessed as residual binding level at 1 uM by Kinomescan method relative to control; outline: as §1
[10] = target: Fibroblast growth factor receptor 4 (Homo sapiens) (UniProt P22455); assay: Binding affinity to wild-type human partial length FGFR4 (G402 to E713 residues) expressed in bacterial expression system assessed as residual binding level at 1 uM by Kinomescan method relative to control
[11] = target: Ephrin type-A receptor 3 (Homo sapiens) (UniProt P29320); assay: Binding affinity to wild-type human partial length EPHA3 (D604 to K889 residues) expressed in bacterial expression system assessed as residual binding level at 1 uM by Kinomescan method relative to control
[12] = target: TGF-beta receptor type-1 (Homo sapiens) (UniProt P36897); assay: Binding affinity to wild-type human partial length TGFBR1 (D179 to M503 residues) expressed in bacterial expression system assessed as residual binding level at 1 uM by Kinomescan method relative to control
Sequence of TGF-beta receptor type-1 (Homo sapiens) (P36897 whole entry, the tested form may be a part): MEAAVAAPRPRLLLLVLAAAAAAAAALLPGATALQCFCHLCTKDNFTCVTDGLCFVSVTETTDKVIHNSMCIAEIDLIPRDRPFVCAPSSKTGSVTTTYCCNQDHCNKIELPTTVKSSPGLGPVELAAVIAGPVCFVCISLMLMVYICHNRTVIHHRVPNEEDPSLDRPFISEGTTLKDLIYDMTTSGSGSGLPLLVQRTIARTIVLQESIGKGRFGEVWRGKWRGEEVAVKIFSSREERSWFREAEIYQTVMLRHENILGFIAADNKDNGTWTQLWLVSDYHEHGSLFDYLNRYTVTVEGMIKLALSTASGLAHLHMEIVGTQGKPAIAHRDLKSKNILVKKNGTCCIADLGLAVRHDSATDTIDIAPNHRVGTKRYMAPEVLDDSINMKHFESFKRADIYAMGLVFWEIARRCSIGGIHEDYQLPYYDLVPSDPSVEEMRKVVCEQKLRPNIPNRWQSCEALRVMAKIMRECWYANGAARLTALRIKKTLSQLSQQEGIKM

[13] = Metabolic stability in human liver microsomes assessed as parent compound remaining at 1 uM after 30 mins in presence of NADPH by LC/MS/MS analysis; type: ADME, Microsome; conditions: read-out: Stability
Outline: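 Compound at 1 μM final with 0.5 mg/mL microsomal protein in 100 mM phosphate buffer pH 7.4 at 37 °C, started by adding an NADPH-regenerating system. Reactions were quenched with cold acetonitrile at 0 and 30 min and spun down. Supernatant was analysed by LC-MS/MS. The 0-min sample, quenched before NADPH addition, was set as 100%, and percent parent remaining came from peak areas.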

[14] = target: Tyrosine-protein kinase Fyn (Homo sapiens) (UniProt P06241); assay: Binding affinity to wild-type human partial length FYN (T243 to L534 residues) expressed in bacterial expression system assessed as residual binding level at 1 uM by Kinomescan method relative to control
[15] = target: Serine/threonine-protein kinase 10 (Homo sapiens) (UniProt O94804); assay: Binding affinity to wild-type human partial length LOK (E16 to V314 residues) expressed in bacterial expression system assessed as residual binding level at 1 uM by Kinomescan method relative to control
[16] = target: Mitogen-activated protein kinase kinase kinase 10 (Homo sapiens) (UniProt Q02779); assay: Binding affinity to wild-type human partial length MLK2 (V52 to W380 residues) expressed in bacterial expression system assessed as residual binding level at 1 uM by Kinomescan method relative to control
[17] = target: Transient receptor potential cation channel subfamily M member 6 (Homo sapiens) (UniProt Q9BX84); assay: Binding affinity to wild-type human partial length TRPM6 (Q1723 to I1998 residues) expressed in mammalian expression system assessed as residual binding level at 1 uM by Kinomescan method relative to control
Sequence of Transient receptor potential cation channel subfamily M member 6 (Homo sapiens) (Q9BX84 whole entry, the tested form may be a part): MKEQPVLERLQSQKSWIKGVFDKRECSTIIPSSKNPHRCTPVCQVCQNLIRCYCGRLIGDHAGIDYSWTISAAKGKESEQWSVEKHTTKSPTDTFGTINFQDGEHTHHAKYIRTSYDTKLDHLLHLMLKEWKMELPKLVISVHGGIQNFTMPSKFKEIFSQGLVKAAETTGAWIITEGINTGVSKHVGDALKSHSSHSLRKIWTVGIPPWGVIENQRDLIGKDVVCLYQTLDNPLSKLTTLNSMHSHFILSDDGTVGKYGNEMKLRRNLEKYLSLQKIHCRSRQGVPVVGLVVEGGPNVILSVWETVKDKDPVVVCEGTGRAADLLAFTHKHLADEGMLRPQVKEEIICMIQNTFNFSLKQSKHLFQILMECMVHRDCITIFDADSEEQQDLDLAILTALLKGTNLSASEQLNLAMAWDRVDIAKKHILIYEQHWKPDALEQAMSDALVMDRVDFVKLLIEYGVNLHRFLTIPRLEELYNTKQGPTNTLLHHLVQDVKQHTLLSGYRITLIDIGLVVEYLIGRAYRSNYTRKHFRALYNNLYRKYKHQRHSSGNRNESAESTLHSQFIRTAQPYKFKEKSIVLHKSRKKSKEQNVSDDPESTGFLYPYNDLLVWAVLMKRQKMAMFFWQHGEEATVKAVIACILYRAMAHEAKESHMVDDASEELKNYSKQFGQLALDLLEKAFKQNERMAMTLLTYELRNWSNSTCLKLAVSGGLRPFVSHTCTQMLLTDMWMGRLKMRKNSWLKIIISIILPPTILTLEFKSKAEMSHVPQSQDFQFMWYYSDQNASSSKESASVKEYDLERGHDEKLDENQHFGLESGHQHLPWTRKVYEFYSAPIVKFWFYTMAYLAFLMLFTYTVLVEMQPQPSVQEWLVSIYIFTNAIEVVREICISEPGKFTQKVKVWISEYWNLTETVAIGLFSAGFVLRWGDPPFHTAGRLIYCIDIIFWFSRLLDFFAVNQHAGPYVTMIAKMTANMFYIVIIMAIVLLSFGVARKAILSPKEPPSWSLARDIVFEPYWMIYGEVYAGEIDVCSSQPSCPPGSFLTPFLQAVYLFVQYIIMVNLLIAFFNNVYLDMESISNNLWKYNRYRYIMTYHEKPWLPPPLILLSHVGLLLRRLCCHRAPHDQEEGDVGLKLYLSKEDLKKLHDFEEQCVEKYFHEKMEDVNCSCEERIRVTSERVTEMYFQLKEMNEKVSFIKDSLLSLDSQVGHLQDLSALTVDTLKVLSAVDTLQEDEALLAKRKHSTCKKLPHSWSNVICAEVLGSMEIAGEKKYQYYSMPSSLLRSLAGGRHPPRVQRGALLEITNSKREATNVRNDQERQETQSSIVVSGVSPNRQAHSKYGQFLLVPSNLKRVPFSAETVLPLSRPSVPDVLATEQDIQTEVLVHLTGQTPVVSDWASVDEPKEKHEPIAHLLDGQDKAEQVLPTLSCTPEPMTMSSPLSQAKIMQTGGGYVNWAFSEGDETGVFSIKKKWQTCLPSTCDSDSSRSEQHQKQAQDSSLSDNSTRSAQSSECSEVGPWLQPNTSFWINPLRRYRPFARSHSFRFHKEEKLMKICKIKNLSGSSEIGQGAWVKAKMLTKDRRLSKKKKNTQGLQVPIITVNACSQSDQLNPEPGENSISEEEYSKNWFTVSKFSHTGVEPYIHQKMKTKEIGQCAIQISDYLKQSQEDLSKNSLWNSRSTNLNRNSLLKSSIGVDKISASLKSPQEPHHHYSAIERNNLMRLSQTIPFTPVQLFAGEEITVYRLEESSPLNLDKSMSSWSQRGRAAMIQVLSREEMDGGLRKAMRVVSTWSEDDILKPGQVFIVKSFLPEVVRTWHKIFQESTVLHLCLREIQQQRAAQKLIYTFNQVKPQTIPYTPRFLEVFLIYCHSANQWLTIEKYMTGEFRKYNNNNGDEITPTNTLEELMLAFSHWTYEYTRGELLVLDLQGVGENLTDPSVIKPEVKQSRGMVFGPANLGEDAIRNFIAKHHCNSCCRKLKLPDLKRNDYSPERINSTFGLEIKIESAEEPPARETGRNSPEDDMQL

Insulin receptor = Insulin receptor (Homo sapiens, UniProt P06213); assay: Binding affinity to wild-type human partial length INSR (P997 to E1318 residues) expressed in mammalian expression system assessed as residual binding level at 1 uM by Kinomescan method relative to control
[18] = target: Serine/threonine-protein kinase 17A (Homo sapiens) (UniProt Q9UEE5); assay: Binding affinity to wild-type human partial length DRAK1 (R32 to E363 residues) expressed in bacterial expression system assessed as residual binding level at 1 uM by Kinomescan method relative to control
Sequence of Serine/threonine-protein kinase 17A (Homo sapiens) (Q9UEE5 whole entry, the tested form may be a part): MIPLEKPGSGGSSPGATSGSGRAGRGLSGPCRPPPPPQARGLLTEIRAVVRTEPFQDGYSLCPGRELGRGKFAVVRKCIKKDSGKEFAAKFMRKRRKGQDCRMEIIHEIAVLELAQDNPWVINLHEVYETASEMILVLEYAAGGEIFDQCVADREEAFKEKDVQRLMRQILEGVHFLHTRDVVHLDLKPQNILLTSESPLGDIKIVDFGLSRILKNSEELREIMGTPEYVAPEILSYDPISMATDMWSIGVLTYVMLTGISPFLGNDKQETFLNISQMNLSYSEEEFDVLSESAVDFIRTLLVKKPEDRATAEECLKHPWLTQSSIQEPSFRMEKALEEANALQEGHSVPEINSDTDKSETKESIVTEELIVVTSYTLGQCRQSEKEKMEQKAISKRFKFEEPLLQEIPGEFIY

[19] = target: Cyclin-dependent kinase 19 (Homo sapiens) (UniProt Q9BWU1); assay: Binding affinity to wild-type human partial length CDK11 (M1 to N360 residues) expressed in bacterial expression system assessed as residual binding level at 1 uM by Kinomescan method relative to control
[20] = target: Serine/threonine-protein kinase RIO1 (Homo sapiens) (UniProt Q9BRS2); assay: Binding affinity to wild-type human full length RIOK1 (M1 to K568 residues) expressed in bacterial expression system assessed as residual binding level at 1 uM by Kinomescan method relative to control; outline: as §2
[21] = target: Ephrin type-A receptor 5 (Homo sapiens) (UniProt P54756); assay: Binding affinity to wild-type human partial length EPHA5 (T627 to V930 residues) expressed in bacterial expression system assessed as residual binding level at 1 uM by Kinomescan method relative to control
[22] = target: cAMP-dependent protein kinase catalytic subunit PRKX (Homo sapiens) (UniProt P51817); assay: Binding affinity to wild-type human partial length PRKX (M1 to F358 residues) expressed in bacterial expression system assessed as residual binding level at 1 uM by Kinomescan method relative to control
Sequence of cAMP-dependent protein kinase catalytic subunit PRKX (Homo sapiens) (P51817 whole entry, the tested form may be a part): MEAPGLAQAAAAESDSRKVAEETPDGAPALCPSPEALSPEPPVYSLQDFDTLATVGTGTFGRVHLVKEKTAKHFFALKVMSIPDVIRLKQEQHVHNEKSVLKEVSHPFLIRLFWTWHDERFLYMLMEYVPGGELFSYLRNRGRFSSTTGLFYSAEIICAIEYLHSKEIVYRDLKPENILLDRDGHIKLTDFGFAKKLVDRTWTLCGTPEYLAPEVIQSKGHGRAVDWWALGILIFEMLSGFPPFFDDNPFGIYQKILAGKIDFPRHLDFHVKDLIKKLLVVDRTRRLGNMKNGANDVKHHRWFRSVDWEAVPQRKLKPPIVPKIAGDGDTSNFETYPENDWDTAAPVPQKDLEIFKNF

Q: With C=CC(=O)Nc1cc(Nc2ncc(Cl)c(Nc3ccccc3S(=O)(=O)C(C)C)n2)c(OC)cc1N(C)CCN(C)C as the compound, how does the Cmax [1] read?
A: The Cmax was 520 ng/mL.

Q: And the Activity [2]?
A: The Activity was 0.95%.

Q: What about the Activity [3] of the same compound?
A: Its Activity is 82%.

Q: And the Activity [4]?
A: The Activity was 28%.

Q: What about the Activity [5] of the same compound?
A: Its Activity is 29%.

Q: What about the Activity [6] of the same compound?
A: Its Activity is 48%.

Q: What about the Activity [7] of the same compound?
A: The Activity was 74%.

Q: And the Activity [8]?
A: The Activity was 67%.

Q: What about the Activity [9] of the same compound?
A: The Activity was 0.95%.

Q: And the Activity [10]?
A: Its Activity is 9.6%.

Q: And the Activity [11]?
A: Its Activity is 77%.

Q: And the Activity [12]?
A: The Activity was 18%.

Q: And the remaining at 0.5 h, 1 µM [13]?
A: The remaining at 0.5 h, 1 µM was 16%.

Q: And the Activity [14]?
A: The Activity was 46%.

Q: What about the Activity [15] of the same compound?
A: Its Activity is 0%.

Q: And the Activity [16]?
A: Its Activity is 80%.

Q: And the Activity [17]?
A: Its Activity is 52%.

Q: And the Activity (Insulin receptor)?
A: Its Activity is 0%.

Q: And the Activity [18]?
A: The Activity was 83%.

Q: What about the Activity [19] of the same compound?
A: Its Activity is 86%.

Q: And the Activity [20]?
A: The Activity was 92%.

Q: And the Activity [21]?
A: The Activity was 88%.

Q: What about the Activity [22] of the same compound?
A: Its Activity is 100%.
